Test results published in ChEMBL document CHEMBL1795205, “The new 5- or 6-azapyrimidine and cyanuric acid derivatives of l-ascorbic acid bearing the free C-5 hydroxy or C-4 amino group at the ethylenic spacer: CD-spectral absolute configuration determination and biological activity evaluations” (Eur J Med Chem, 2011).

Key:
[1] = system: HeLa; assay: Induction of cell cycle arrest in human HeLa cells assessed as accumulation at G1 phase at 5 uM after 24 hrs by flow cytometry relative to control; format: functional
Method in brief: (§1)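 Cells were seeded at 3×10⁵ per well in 6-well plates and treated after overnight incubation for 24 and 48 h. They were trypsinized, washed three times in PBS, fixed in cold ethanol and stored at −20 °C. Pellets were washed twice in PBS and treated with RNase A at 37 °C for 15 min, then stained with PI for 30 min in the dark. DNA content was measured by flow cytometry.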

[2] = system: HeLa; assay: Induction of cell cycle arrest in human HeLa cells assessed as accumulation at G2/M phase at 5 uM after 24 hrs by flow cytometry relative to control; format: functional; method in brief: as §1
[3] = system: HeLa; assay: Induction of cell cycle arrest in human HeLa cells assessed as accumulation at S phase at 5 uM after 24 hrs by flow cytometry relative to control; format: functional; method in brief: as §1
[4] = system: HeLa; assay: Induction of cell cycle arrest in human HeLa cells assessed as accumulation at subG1 phase at 5 uM after 24 hrs by flow cytometry relative to control; format: functional; method in brief: as §1
[5] = system: HeLa; assay: Induction of cell cycle arrest in human HeLa cells assessed as accumulation at G1 phase at 5 uM after 48 hrs by flow cytometry relative to control; format: functional; method in brief: as §1
[6] = system: HeLa; assay: Induction of cell cycle arrest in human HeLa cells assessed as accumulation at G2/M phase at 5 uM after 48 hrs by flow cytometry relative to control; format: functional; method in brief: as §1
[7] = system: HeLa; assay: Induction of cell cycle arrest in human HeLa cells assessed as accumulation at S phase at 5 uM after 48 hrs by flow cytometry relative to control; format: functional; method in brief: as §1
[8] = system: HeLa; assay: Induction of cell cycle arrest in human HeLa cells assessed as accumulation at subG1 phase at 5 uM after 48 hrs by flow cytometry relative to control; format: functional; method in brief: as §1
[9] = system: HeLa; assay: Cytostatic activity against human HeLa cells assessed as inhibition of cell proliferation after 72 hrs by MTT assay; format: functional, cell-based
Method in brief: (§2)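 Monolayer cells grown in DMEM with 10% FBS were seeded on day 0 at 3000–6000 cells/well, set by each line's doubling time. Agents were added the next step in five 10-fold dilutions (0.01–100) for 72 h, with DMSO ≤0.1% and a solvent control. MTT absorbance was converted to percentage growth versus untreated wells on the same plate. Where all PGs exceeded 50, the top concentration was reported as ">". ANOVA/Tukey, p<0.05.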

[10] = system: MCF7; assay: Cytostatic activity against human MCF7 cells assessed as inhibition of cell proliferation after 72 hrs by MTT assay; format: functional, cell-based; settings: MCF7, 72 h; method in brief: as §2
[11] = system: HepG2; assay: Cytostatic activity against human HepG2 cells assessed as inhibition of cell proliferation after 72 hrs by MTT assay; format: functional, cell-based; settings: HepG2, 72 h; method in brief: as §2
[12] = system: SW-620; assay: Cytostatic activity against human SW620 cells assessed as inhibition of cell proliferation after 72 hrs by MTT assay; format: functional, cell-based; settings: SW-620, 72 h; method in brief: as §2
[13] = system: MIA PaCa-2; assay: Cytostatic activity against human MIAPaCa2 cells assessed as inhibition of cell proliferation after 72 hrs by MTT assay; format: functional, cell-based; settings: MIA PaCa-2, 72 h; method in brief: as §2
[14] = system: WI-38; assay: Cytotoxicity against human WI38 cells assessed as inhibition of cell proliferation after 72 hrs by MTT assay; format: cell-based; settings: WI-38, 72 h; method in brief: as §2
[15] = system: HeLa; assay: Induction of cell cycle arrest in human HeLa cells assessed as accumulation at G1 phase at 10 uM after 24 hrs by flow cytometry (reference value: 44.8 +/- 11.2%); format: functional; method in brief: as §1
[16] = system: HeLa; assay: Induction of cell cycle arrest in human HeLa cells assessed as accumulation at G2/M phase at 10 uM after 24 hrs by flow cytometry (reference value: 10.9 +/- 2.6%); format: functional; method in brief: as §1
[17] = system: HeLa; assay: Induction of cell cycle arrest in human HeLa cells assessed as accumulation at S phase at 10 uM after 24 hrs by flow cytometry (reference value: 44.4 +/- 8.7%); format: functional; method in brief: as §1
[18] = system: HeLa; assay: Induction of cell cycle arrest in human HeLa cells assessed as accumulation at subG1 phase at 10 uM after 24 hrs by flow cytometry (reference value: 0.49 +/- 0.2%); format: functional; method in brief: as §1
[19] = system: HeLa; assay: Induction of cell cycle arrest in human HeLa cells assessed as accumulation at G1 phase at 10 uM after 48 hrs by flow cytometry (reference value: 56.1 +/- 0.1%); format: functional; method in brief: as §1
[20] = system: HeLa; assay: Induction of cell cycle arrest in human HeLa cells assessed as accumulation at G2/M phase at 10 uM after 48 hrs by flow cytometry (reference value: 3.25 +/- 0.1%); format: functional; method in brief: as §1
[21] = system: HeLa; assay: Induction of cell cycle arrest in human HeLa cells assessed as accumulation at S phase at 10 uM after 48 hrs by flow cytometry (reference value: 40.6 +/- 0.1%); format: functional; method in brief: as §1
[22] = system: HeLa; assay: Induction of cell cycle arrest in human HeLa cells assessed as accumulation at subG1 phase at 10 uM after 48 hrs by flow cytometry (reference value: 0.16 +/- 0.01%); format: functional; method in brief: as §1
[23] = system: MCF7; assay: Induction of cell cycle arrest in human MCF7 cells assessed as accumulation at G1 phase at 5 uM after 24 hrs by flow cytometry (reference value: 50.7 +/- 3.1%); format: functional; method in brief: as §1
[24] = system: MCF7; assay: Induction of cell cycle arrest in human MCF7 cells assessed as accumulation at G2/M phase at 5 uM after 24 hrs by flow cytometry (reference value: 15.9 +/- 2.7%); format: functional; method in brief: as §1
[25] = system: MCF7; assay: Induction of cell cycle arrest in human MCF7 cells assessed as accumulation at S phase at 5 uM after 24 hrs by flow cytometry (reference value: 33.4 +/- 0.4%); format: functional; method in brief: as §1
[26] = system: MCF7; assay: Induction of cell cycle arrest in human MCF7 cells assessed as accumulation at subG1 phase at 5 uM after 24 hrs by flow cytometry (reference value: 0.68 +/- 0.4%); format: functional; method in brief: as §1
[27] = system: MCF7; assay: Induction of cell cycle arrest in human MCF7 cells assessed as accumulation at G1 phase at 10 uM after 24 hrs by flow cytometry (reference value: 50.7 +/- 3.1%); format: functional; method in brief: as §1
[28] = system: MCF7; assay: Induction of cell cycle arrest in human MCF7 cells assessed as accumulation at G2/M phase at 10 uM after 24 hrs by flow cytometry (reference value: 15.9 +/- 2.7%); format: functional; method in brief: as §1
[29] = system: MCF7; assay: Induction of cell cycle arrest in human MCF7 cells assessed as accumulation at S phase at 10 uM after 24 hrs by flow cytometry (reference value: 33.4 +/- 0.4%); format: functional; method in brief: as §1
[30] = system: MCF7; assay: Induction of cell cycle arrest in human MCF7 cells assessed as accumulation at subG1 phase at 10 uM after 24 hrs by flow cytometry (reference value: 0.68 +/- 0.4%); format: functional; method in brief: as §1
[31] = system: MCF7; assay: Induction of cell cycle arrest in human MCF7 cells assessed as accumulation at G1 phase at 5 uM after 48 hrs by flow cytometry (reference value: 52.3 +/- 6.1%); format: functional; method in brief: as §1
[32] = system: MCF7; assay: Induction of cell cycle arrest in human MCF7 cells assessed as accumulation at G2/M phase at 5 uM after 48 hrs by flow cytometry (reference value: 6.82 +/- 0.3%); format: functional; method in brief: as §1
[33] = system: MCF7; assay: Induction of cell cycle arrest in human MCF7 cells assessed as accumulation at S phase at 5 uM after 48 hrs by flow cytometry (reference value: 40.9 +/- 5.7%); format: functional; method in brief: as §1
[34] = system: MCF7; assay: Induction of cell cycle arrest in human MCF7 cells assessed as accumulation at subG1 phase at 5 uM after 48 hrs by flow cytometry (reference value: 0.51 +/- 0.01%); format: functional; method in brief: as §1
[35] = system: MCF7; assay: Induction of cell cycle arrest in human MCF7 cells assessed as accumulation at G1 phase at 10 uM after 48 hrs by flow cytometry (reference value: 52.3 +/- 6.1%); format: functional; method in brief: as §1
[36] = system: MCF7; assay: Induction of cell cycle arrest in human MCF7 cells assessed as accumulation at G2/M phase at 10 uM after 48 hrs by flow cytometry (reference value: 6.82 +/- 0.3%); format: functional; method in brief: as §1
[37] = system: MCF7; assay: Induction of cell cycle arrest in human MCF7 cells assessed as accumulation at S phase at 10 uM after 48 hrs by flow cytometry (reference value: 40.9 +/- 5.7%); format: functional; method in brief: as §1
[38] = system: MCF7; assay: Induction of cell cycle arrest in human MCF7 cells assessed as accumulation at subG1 phase at 10 uM after 48 hrs by flow cytometry (reference value: 0.51 +/- 0.01%); format: functional; method in brief: as §1

## O=C1O/C(=C\Cn2ccc(NC(=O)c3ccccc3)nc2=O)C(OCc2ccccc2)=C1OCc1ccccc1
[1]
  Activity: 47.1%
[2]
  Activity: 13.1%
[3]
  Activity: 39.9%
[4]
  Activity: 0.04%
[5]
  Activity: 60.8%
[6]
  Activity: 2.8%
[7]
  Activity: 36.5%
[8]
  Activity: 0.27%
[9]
  IC50: 7.2 µM
[10]
  IC50: 2.03 µM
[11]
  IC50: 1.98 µM
[12]
  IC50: > 100 µM
[13]
  IC50: 24.2 µM
[14]
  IC50: 8.49 µM
[15]
  Activity: 37.9%
[16]
  Activity: 8.45%
[17]
  Activity: 53.7%
[18]
  Activity: 0.2%
[19]
  Activity: 52.3%
[20]
  Activity: 8.3%
[21]
  Activity: 39.5%
[22]
  Activity: 0.56%
[23]
  Activity: 57.9%
[24]
  Activity: 13.8%
[25]
  Activity: 28.3%
[26]
  Activity: 0.42%
[27]
  Activity: 54.3%
[28]
  Activity: 6.54%
[29]
  Activity: 39.2%
[30]
  Activity: 0.2%
[31]
  Activity: 50.6%
[32]
  Activity: 13.9%
[33]
  Activity: 35.6%
[34]
  Activity: 0.37%
[35]
  Activity: 56.6%
[36]
  Activity: 5.52%
[37]
  Activity: 38%
[38]
  Activity: 0.32%
